# S1P4 agonist = agonists of human S1P4 receptor. S1P4-expressing cell line, agonist reporter assay. activation, % at 4.98 µM. actives 0.35% (n = 220,000). AID 1509; in the data active = activation above about 11%
# NPY-Y2 PAM-ag = human NPY-Y2 potentiation or agonism, primary screen | P49146 | cells expressing NPY-Y2, potentiator/agonist read-out | activation, % at 3.6 µM | actives 0.45% (n = 220,000) | AID 1359; in the data active = activation above about 27%;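 note: cells stimulated with NPY near EC25 plus isoproterenol at EC100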
# NPY Y2 blocker = blocks the human neuropeptide Y Y2 receptor. actives 0.99% (n = 140,000). inhibition, % at 2.7 µM. NPY-Y2 expressing cells, antagonist mode; in the data active = inhibition above about 17%
# S1P4 antagonist = blocks the human S1P4 receptor; S1P4-expressing cells, antagonist mode, reporter read-out; inhibition, % at 4.98 µM; actives 0.26% (n = 220,000); AID 1510; in the data active = inhibition above about 29%
# NPY-Y1 PAM-ag = potentiates or activates human NPY-Y1 receptor. P25929. NPY-Y1 expressing cells, potentiator/agonist activation. activation, % at 3.6 µM. actives 0.37% (n = 220,000). AID 1304; in the data active = activation above about 33%, passing the limit was not always enough;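 note: cells stimulated with NPY at EC10 then isoproterenol at EC100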
# Target sequence (P25929 whole entry, looked up): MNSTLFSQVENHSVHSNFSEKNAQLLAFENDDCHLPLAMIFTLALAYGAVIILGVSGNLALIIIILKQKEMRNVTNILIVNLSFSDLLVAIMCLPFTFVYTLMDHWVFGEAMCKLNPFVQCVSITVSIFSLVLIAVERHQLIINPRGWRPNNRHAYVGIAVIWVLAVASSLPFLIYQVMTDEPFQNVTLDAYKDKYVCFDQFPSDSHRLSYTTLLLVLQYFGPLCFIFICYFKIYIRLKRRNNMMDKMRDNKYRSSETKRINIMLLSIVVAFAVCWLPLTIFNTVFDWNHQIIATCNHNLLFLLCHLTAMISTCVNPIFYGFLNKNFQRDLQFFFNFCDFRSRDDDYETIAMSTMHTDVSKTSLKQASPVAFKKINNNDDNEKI
# NPY-Y1 antag = blocks the human neuropeptide Y Y1 receptor. P25929. HEK293-CNG Y1 cells, membrane potential fluorescence; NPY at EC95, then isoproterenol. inhibition, % at 3.6 µM. actives 1% (n = 200,000). AID 1040;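 active = inhibition above the campaign mean inhibition of all tested compounds plus 3 SD, cut at about 20% in these data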
#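 Material: HEK293 Y1/CNG channel cell line | Also added: NPY (25 nM), isoproterenol (1 µM), Ro 20-1724 (25 µM) | Compound: One concentration, 3.6 µM, in 0.4% DMSO | Schedule: 3 h dye uptake, 1 h room-temperature compound, 45 min post-isoproterenol | Signal: Membrane-potential fluorescent dye readout | Read-out: % inhibition of NPY effect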
# A number is an active result; n = inactive; x = no result shown. Only some compounds are listed: those with a hit (about 2.4% of all), similar ones and a draw of the others.
SMILES,S1P4 agonist,NPY-Y2 PAM-ag,NPY Y2 blocker,S1P4 antagonist,NPY-Y1 PAM-ag,NPY-Y1 antag
CCOC(=O)CC1CCCCN1Cc1cn[nH]c1-c1ccc(F)cc1F (configuration not stated),n,n,x,n,n,n
COc1ccc(C2C(C(=O)c3ccccc3)=C(C)Nc3nc4ccccc4n32)c(OC)c1 (configuration not stated),n,n,n,n,n,n
COc1ccccc1-c1ccc(SCc2ccc(C)cc2)nn1,n,n,x,n,n,21
COc1ccc2c(c1)sc(N)[n+]2Cc1cc(C)cc2cccnc12,n,n,47.7,n,n,49.1
CC[n+]1c(/C=C2\C=C(C)CC(C)(C)C2)sc2ccccc21,n,n,19.9,n,n,21.8
Nc1ccc(N(CCO)CCO)cc1,n,n,x,n,n,n
Fc1ccc(C(c2nnnn2CCc2ccccc2)N2CCCc3ccccc32)cc1 (configuration not stated),n,n,38,n,n,27
O=C(CN1C(=O)COc2ccc(S(=O)(=O)N3CCOCC3)cc21)NCc1ccccn1,n,n,x,n,n,x
N#Cc1c(NC(=O)CSc2ccccn2)oc(-c2ccccc2)c1-c1ccccc1,n,n,21,n,n,38
CCOC(=O)c1c(NC(=O)CN(CC)CC)sc2c1CCN(C(=O)OCC)C2,n,n,30.4,n,n,23.5
CN(Cc1ccccc1)S(=O)(=O)c1ccc(Cl)c(C(=O)NCc2ccc3c(c2)OCO3)c1,n,n,n,n,n,n
COc1ccc2sc(N(CCN(C)C)C(=O)/C=C/c3cccs3)nc2c1,n,41.3,x,n,41.6,n
O=C(Nc1ncc2c(n1)-c1ccccc1CC2)c1cccc(Cl)c1,n,n,25,n,n,34
O=C(COC(=O)/C=C/c1ccco1)Nc1ccc(F)cc1Cl,n,n,x,n,n,n
O=C(Nc1ccc2cn[nH]c2c1)c1c(Cl)cccc1Cl,n,n,n,n,n,n
CCOC(=O)C(=CNc1cccnc1Oc1ccc(C)c2c1CCC2)C(=O)OCC,n,n,x,n,n,x
Cc1ccc(-n2c(=O)c3c4c(sc3n3c(=S)[nH]nc23)CCC4)cc1,n,n,x,n,n,x
CCN(CC)CCCNC(=O)C1CCN(C(=O)c2cc3sccc3n2Cc2ccc(F)cc2)CC1,n,100.2,n,n,63.8,n
COc1cc(/C=C/C(=O)OCC(=O)c2c(N)n(C)c(=O)n(C)c2=O)ccc1OCC#N,n,n,x,n,n,n
c1ccc(CNc2nc(CN3CCOCC3)nc3scc(-c4ccccc4)c23)cc1,n,n,19,n,n,27
N#CC(=NCc1cccnc1)C1=C(O)c2ccccc2C1=O,n,n,x,n,n,x
COc1ccc(S(=O)(=O)/N=C2/C=CC(=O)C(C)=C2C)cc1,n,n,n,n,n,n
CCCn1c(=N)c(C(=O)NCc2ccc3c(c2)OCO3)cc2c(=O)n3cccc(C)c3nc21,n,n,n,n,n,n
COc1ccc2c(c1OC)C(=O)N1c3ccccc3C(=O)N(c3ccccc3)C21 (configuration not stated),n,n,23.0,n,n,n
COc1cc2c(cc1OC)CN(c1nc(CN3CCCCC3)nc3sc4c(c13)CCCC4)CC2,n,n,20,n,n,23
SMILES,S1P4 agonist,NPY-Y2 PAM-ag,NPY Y2 blocker,S1P4 antagonist,NPY-Y1 PAM-ag,NPY-Y1 antag
Cc1ccc(Cl)cc1NC(=S)N(CCCN1CCN(C)CC1)Cc1ccco1,n,n,x,n,n,n
Cc1ccccc1NC(=O)C(c1ccccc1)C1CCCC1 (configuration not stated),n,n,23,n,n,26
O=C(/C=C/c1ccco1)Nc1ccccc1C(=O)Nc1cccc(C(=O)O)c1,n,42.7,x,n,48.0,x
C[N+](C)=C1SCC(C)(/C=N/O)S1 (configuration not stated),n,n,x,n,n,x
CC(C)(C)OC(=O)N[C@@H](Cc1ccccc1)c1nnc(S(=O)(=O)Cc2ccccc2)o1,n,n,n,73.4,n,n
O=C(CSc1nnc2n(C3CCCC3)c(=O)c3ccccc3n12)N1CCCCCC1,n,86.4,n,n,91.5,n
COc1cc(/C=N/N2C(=O)c3ccccc3NC2(C)c2cccc([N+](=O)[O-])c2)cc(Br)c1O (configuration not stated),n,n,17,n,n,n
S=C(NC1CC2CCC1C2)N1CCN(c2cccc(Cl)c2)CC1 (configuration not stated),n,n,x,n,n,n
CCCCC[C@H](O)/C=C/[C@@H]1[C@@H](C/C=C\CCCC(=O)OC)[C@@H](O)C[C@H]1O,n,n,20,n,n,63
Cc1cccc(C(=O)NCCN(C)C)c1,n,n,n,n,n,n
COc1cccc(C(=O)NCc2cn3ccsc3n2)c1,n,98,n,n,72,n
COc1ccc2c(c1OC)C(=O)N1c3ccccc3C(=O)N(c3ccc(F)cc3)C21 (configuration not stated),n,n,n,n,n,52.0
CC1=C/C(=N\OS(=O)(=O)c2ccccc2)C(C)=CC1=O,n,57,n,n,54,n
CSC1=NCCN1C(=O)c1ccc(S(=O)(=O)N2CCCCC2)cc1,166.4,n,n,n,n,n
CCCN(CCC)C1=CC(=[N+]2CCCC2)CC(C)(C)C1,n,n,24.2,n,n,34.1
COc1cc2c(cc1OC)-c1cc(NC3CCCCCC3)nc(=O)n1CC2,n,n,42.6,n,n,48.8
NC(=O)Cn1c(-c2nonc2N)nc2ccccc21,n,n,x,n,n,n
Nc1nc(SCC(=O)Nc2ccccc2C(F)(F)F)[nH]c(=O)c1-c1ccccc1,n,n,x,n,n,n
COc1ccc([N+](=O)[O-])cc1NC(=O)Cn1ccc(C(F)(F)F)n1,n,n,x,n,n,n
CN(C)C(CNC(=S)Nc1cccc(Cl)c1)c1ccccc1 (configuration not stated),n,n,x,n,n,n
Cc1noc(C)c1CSc1nc2ccccc2c(=O)n1-c1ccc(Cl)cc1,n,n,32.2,n,n,27.5
O=[N+]([O-])c1ccccc1Nc1c2ccccc2nc2ccccc12,n,49,x,n,50,n
COc1ccc(C2CC(c3ccccc3)=NN2C(=O)COC(=O)/C=C/c2ccc(O)c(OC)c2)cc1 (configuration not stated),n,n,x,n,n,x
CC1=C(C)/C(=N\OS(=O)(=O)c2ccc(C)cc2)C=CC1=O,n,n,n,43,n,n
O=C(c1ccc(OC2CCN(Cc3ccccn3)CC2)cc1)N1CCCC(O)C1 (configuration not stated),n,n,x,n,n,n
COc1ccccc1OCCCOc1c(C)cc(C)cc1Br,n,n,n,n,n,n
Cc1nnc(N/N=C/c2ccccc2O)n1N,n,n,x,n,n,n
O=c1oc(-c2ccccc2[N+](=O)[O-])nc2ccccc12,n,n,n,n,n,n

# High-throughput results from PubChem BioAssay.
